pIC50, pKi: −log10 of the molar value.
How the values were obtained:
[1] = tested on: Severe acute respiratory syndrome-related coronavirus; experiment: (§1) Inhibition of SARS coronavirus papain-like protease (1541 to 1855 amino acids) expressed in Escherichia coli BL21 (DE3) using Z-RLRGG-AMC as substrate by fluorogenic assay
Method in brief: (§2)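 Protease domain construct His-tagged, purified by nickel affinity, ion-exchange and gel filtration, tag removed by TEV. […] AMC release followed continuously at ex 360/em 460 nm. IC50 is the concentration giving 50% activity loss; three repeat experiments, standard deviation.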

[2] = as §1; design: species or system Severe acute respiratory syndrome-related coronavirus; method in brief: as §2
[3] = Mixed-type of inhibition of SARS coronavirus papain-like protease (1541 to 1855 amino acids) expressed in Escherichia coli BL21 (DE3) using Z-RLRGG-AMC as substrate by Dixon plot analysis; design: species or system Severe acute respiratory syndrome-related coronavirus

Compound	inhibition [1]	pIC50 [2]	pKi [3]
CC(C)=CCC/C(C)=C/Cc1c(O)cc2c(c1O)C(=O)C[C@@H](c1ccc(O)c(O)c1)O2 [NYMPHAEOL A]	Dose-dependent effect	4.98	5.29
COc1cc([C@@H]2CC(=O)c3c(cc(O)c(C/C=C(\C)CCC=C(C)C)c3O)O2)cc(OC)c1O	Dose-dependent effect	4.86	5.08
COc1ccc([C@H]2Oc3cc(O)c(C/C=C(\C)CCC=C(C)C)c(O)c3C(=O)[C@@H]2O)cc1O	Dose-dependent effect	5.04	5.20
CC(C)=CCC/C(C)=C/Cc1c(O)cc2c(c1O)C(=O)C[C@@H](c1ccc(O)cc1)O2 [BONANNIONE A]	Dose-dependent effect	4.84	5.11
COc1cc([C@@H]2CC(=O)c3c(cc4c(c3O)CCC(C)(CCCC(C)(C)O)O4)O2)cc(OC)c1O (some centres undefined)	Dose-dependent effect	4.90	4.89
CC(C)(O)CCCC1(C)CCc2c(cc3c(c2O)C(=O)C[C@@H](c2ccc(O)c(O)c2)O3)O1 (some centres undefined)	Dose-dependent effect	5.21	5.32
COc1cc([C@H]2Oc3cc(O)c(C/C=C(\C)CCC=C(C)C)c(O)c3C(=O)[C@@H]2O)ccc1O	Dose-dependent effect	5.02	5.18
COc1cc([C@H]2Oc3cc4c(c(O)c3C(=O)[C@@H]2O)CCC(C)(CCCC(C)(C)O)O4)ccc1O (some centres undefined)	Dose-dependent effect	5.30	5.43
COc1cc([C@@H]2CC(=O)c3c(cc(O)c(C/C=C(\C)CCC=C(C)C)c3O)O2)ccc1O	Dose-dependent effect	4.88	5.15
COc1ccc([C@@H]2CC(=O)c3c(cc4c(c3O)CCC(C)(CCCC(C)(C)O)O4)O2)cc1O (some centres undefined)	Dose-dependent effect	–	–
COc1ccc([C@@H]2CC(=O)c3c(cc(O)c(C/C=C(\C)CCC=C(C)C)c3O)O2)cc1O	Dose-dependent effect	4.90	5.16
COc1cc([C@@H]2CC(=O)c3c(cc4c(c3O)CCC(C)(CCCC(C)(C)O)O4)O2)cc(O)c1OC (some centres undefined)	Dose-dependent effect	4.94	5.30
